Results taken from ChEMBL document CHEMBL4371075, “α-Amino Diphenyl Phosphonates as Novel Inhibitors of Escherichia coli ClpP Protease” (J Med Chem, 2019).
Activity calls are given as the source filed them. No cut-off for these calls is given here.

Legend:
A549 = assay: Cytotoxicity against human A549 cells after 48 hrs by CellTiter-Glo assay; format: cell-based; conditions: A549, 48 h
In short: (§1)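 Human cells seeded (2000 cells/well; A549 500 cells/well), 24 h at 37 °C, 5% CO2, then compounds added (final DMSO 1%), 1:3 dilution series from 100 µM, 48 h exposure. ATP read by CellTiter-Glo luminescence relative to DMSO-treated cells; DMSO (1%) negative and valinomycin (10 µM) positive controls; plates accepted at Z' > 0.5.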

[1] = molecular target: ATP-dependent Clp protease proteolytic subunit (Escherichia coli (strain K12), UniProt P0A6G7); assay: Inhibition of Escherichia coli C-terminal His6-tagged ClpP expressed Escherichia coli SG1146a using Suc-LY-AMC as substrate preincubated for 10 mins followed by substrate addition and measured over 1 hr by fluorescence assay
In short: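 ClpP at 625 nM with compound serial dilutions (1:3 or 1:2) in 100 mM NaCl, 100 mM Hepes pH 7.5, 0.05% Brij 35, preincubated 10 min at 30 °C. Suc-LY-AMC added (75 µM), fluorescence (ex 350/em 435 nm) tracked 1 h at 30 °C against DMSO vehicle (2% v/v).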

HeLa = assay: Cytotoxicity against human HeLa cells after 48 hrs by CellTiter-Glo assay; format: cell-based; in short: as §1
alpha-chymotrypsin = alpha-chymotrypsin (Bos taurus, UniProt P00766); assay: Inhibition of bovine alpha-chymotrypsin assessed as residual activity at 200 uM relative to control; conditions: cattle, read-out: Activity
In short: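 Bovine α-chymotrypsin (40 nM) with compound at 200 µM and Suc-LY-AMC (100 µM) in 150 mM NaCl, 10 mM CaCl2, 50 mM Tris-HCl, 0.05% Brij 35. AMC fluorescence read-out; residual activity relative to control without compound.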

[2] = molecular target: ATP-dependent Clp protease proteolytic subunit (Escherichia coli (strain K12)) (UniProt P0A6G7); assay: Inhibition of Escherichia coli C-terminal His6-tagged ClpP expressed Escherichia coli SG1146a at 200 uM using Suc-LY-AMC as substrate preincubated for 10 mins followed by substrate addition and measured over 1 hr by fluorescence assay relative to control
In short: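 E. coli ClpP (625 nM) in 100 mM NaCl, 100 mM Hepes pH 7.5, 0.05% Brij 35, preincubated with compound (200 µM final, triplicates) 10 min at 30 °C. Suc-LY-AMC added (75 µM), fluorescence (ex 350/em 435 nm) followed over 1 h at 30 °C. Inhibition relative to 2% DMSO vehicle; Z-LY-CMK (200 µM) positive control; plates valid at Z' > 0.6.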

HepG2 = assay: Cytotoxicity against human HepG2 cells after 48 hrs by CellTiter-Glo assay; format: cell-based; conditions: HepG2, 48 h; in short: as §1
Escherichia coli [3] = assay: Growth inhibition of wild-type Escherichia coli BW25113 at 100 uM measured at 1 hr time interval for 15 to 24 hrs; format: functional, organism-based
In short: (§2)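 E. coli BW25-113 and isogenic ΔclpP JW0427-1, grown overnight in MHB, diluted 1:100 in M9 + 10 mM glucose to OD600 ~0.3; assayed at OD600 0.1 with compound 100 µM, with or without DPTA NONOate (2 mM) for NO stress. 37 °C, 500 rpm; OD600 hourly for 15 or 24 h; mean of three independent experiments ± standard deviation.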

[4] = molecular target: ATP-dependent Clp protease proteolytic subunit (Escherichia coli (strain K12)) (UniProt P0A6G7); assay: Reversible binding affinity to Escherichia coli C-terminal His6-tagged ClpP expressed Escherichia coli SG1146a up to 320 uM measured after cessation of compound treatment by SPR analysis
In short: (§3)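 His-tagged E. coli ClpP amine-coupled to chip (80 µg/mL in 10 mM sodium acetate pH 4). Running buffer 150 mM NaCl, 10 mM Hepes, 3 mM EDTA, 0.05% Tween-20, 3.2% DMSO; 20 µL/min, 6 min injection, up to 300 s dissociation; 2.5–320 µM range. Reference-channel subtracted, DMSO/bulk-shift corrected; return to baseline after injection end judged.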

Escherichia coli [5] = assay: Growth inhibition of ClpP-deficient Escherichia coli JW0427-1 at 100 uM under nitric oxide stress condition measured at 1 hr time interval for 15 to 24 hrs in presence of DPTA NONOate; format: functional, organism-based; in short: as §2
Escherichia coli [6] = assay: Growth inhibition of ClpP-deficient Escherichia coli JW0427-1 at 100 uM measured at 1 hr time interval for 15 to 24 hrs; format: functional, organism-based; in short: as §2
Escherichia coli [7] = assay: Growth inhibition of wild-type Escherichia coli BW25113 at 100 uM under nitric oxide stress condition measured at 1 hr time interval for 15 to 24 hrs in presence of DPTA NONOate; format: functional, organism-based; in short: as §2
[8] = system: Escherichia coli ClpP (C-terminal His6-tagged); assay: Selectivity index, ratio of EC50 for human A549 cells to IC50 for Escherichia coli C-terminal His6-tagged ClpP expressed Escherichia coli SG1146a; format: toxicity; conditions: read-out: Selectivity Index
Escherichia coli [9] = assay: Growth inhibition of tolC-deficient Escherichia coli JW5503 at 100 uM measured after 24 hrs relative to control; format: functional; conditions: JW5503, 24 h, read-out: GI
In short: (§4)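 Single colony in saline, adjusted in MHB; final inoculum 5x10^5 CFU/mL, compound 100 µM in triplicate, 2% DMSO and ciprofloxacin controls. 37 °C, 500 rpm shaking; OD600 at time 0 and later time points to quantify growth.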

Staphylococcus aureus = assay: Growth inhibition of Staphylococcus aureus ATCC 29213 at 100 uM measured after 24 hrs relative to control; format: functional; conditions: ATCC 29213, 24 h, read-out: GI; in short: as §4
[10] = molecular target: ATP-dependent Clp protease proteolytic subunit (Escherichia coli (strain K12)) (UniProt P0A6G7); assay: Reversible binding affinity to Escherichia coli C-terminal His6-tagged ClpP expressed Escherichia coli SG1146a up to 80 uM measured after cessation of compound treatment by SPR analysis; in short: as §3

Chain of ATP-dependent Clp protease proteolytic subunit (Escherichia coli (strain K12)) (P0A6G7 whole entry): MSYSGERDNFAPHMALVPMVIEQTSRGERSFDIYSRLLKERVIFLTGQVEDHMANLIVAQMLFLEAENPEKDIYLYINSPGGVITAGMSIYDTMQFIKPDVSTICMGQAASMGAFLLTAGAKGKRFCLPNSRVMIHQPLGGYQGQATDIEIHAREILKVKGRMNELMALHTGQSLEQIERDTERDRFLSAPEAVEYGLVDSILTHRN
Chain of ATP-dependent Clp protease proteolytic subunit (P0A6G7 whole entry): as above

Row | SMILES | EC50 (A549) [µM] | IC50 [1] [µM] | EC50 (HeLa) [µM] | activity at 200 µM (alpha-chymotrypsin) [%] | inhibition [2] [%] | EC50 (HepG2) [µM] | further results
1 | C[C@H](NC(=O)[C@H](CO)NC(=O)c1cccs1)C(=O)NC(Cc1ccc(NC(=N)N)cc1)P(=O)(Oc1ccccc1)Oc1ccccc1 (some centres undefined) | ≥ 100 | 49.5 | ≥ 100 | ≥ 100 | 90 | ≥ 100 | 
2 | Nc1cccc(C(NC(=O)OCc2ccccc2)P(=O)(Oc2ccccc2)Oc2ccccc2)c1 (centres undefined) | 27.5 | 0.5 | ≥ 100 | 17.9 | 100 | 23.8 | growth inhibition (GI) (Escherichia coli [3]): inactive; Activity [4]: Active; growth inhibition (GI) (Escherichia coli [5]): inactive; growth inhibition (GI) (Escherichia coli [6]): inactive; growth inhibition (GI) (Escherichia coli [7]): Active
3 | O=C(NC(c1ccc(NC(=O)C(F)(F)F)cc1)P(=O)(Oc1ccccc1)Oc1ccccc1)OCc1ccc2c(c1)OCO2 (centres undefined) | 41.5 | 8.2 | ≥ 100 | 46 | 93 | ≥ 100 | Activity [4]: Active; selectivity ratio [8]: < 10
4 | N=C(N)N1CC(C(NC(=O)OCc2ccccc2)P(=O)(Oc2ccccc2)Oc2ccccc2)C1 (centres undefined) | ≥ 100 | 71.3 | ≥ 100 | ≥ 100 | 100 | ≥ 100 | inhibition of growth at 100 µM (Escherichia coli [9]): 99%; inhibition of growth at 100 µM (Staphylococcus aureus): 99.9%
5 | CN(C)c1ccc(C(NC(=O)OCc2ccccc2)P(=O)(Oc2ccccc2)Oc2ccccc2)cc1 (centres undefined) | 65.6 | 0.6 | ≥ 100 | ≥ 100 | 100 | 28.4 | Activity [4]: Active
6 | O=C(NC(c1ccc(N2CCNCC2)cc1)P(=O)(Oc1ccccc1)Oc1ccccc1)OCc1ccccc1 (centres undefined) | 0.4 | 0.6 | 8.6 | ≥ 100 | 100 | 1.1 | Activity [10]: Active; inhibition of growth at 100 µM (Escherichia coli [9]): 69.9%
7 | Nc1ccc(C(NC(=O)OCc2ccccc2)P(=O)(Oc2ccccc2)Oc2ccccc2)cc1 (centres undefined) | 57.8 | 39.8 | ≥ 100 | ≥ 100 | 96 | ≥ 100 | selectivity ratio [8]: < 10
8 | O=C(NC(c1c[nH]c2ccc(Cl)cc12)P(=O)(Oc1ccccc1)Oc1ccccc1)OCc1ccccc1 (centres undefined) | 5.9 | 100 | 19.9 | ≥ 100 | 88 | 10.5 | 
9 | O=C(NC(c1cccc([N+](=O)[O-])c1)P(=O)(Oc1ccccc1)Oc1ccccc1)OCc1ccccc1 (centres undefined) |  |  |  |  | 6 |  | 
10 | O=C(NC(CCc1ccc([N+](=O)[O-])cc1)P(=O)(Oc1ccccc1)Oc1ccccc1)OCc1ccccc1 (centres undefined) | ≥ 100 | 13.1 | ≥ 100 | ≥ 100 | 100 | ≥ 100 | 
11 | [N-]=[N+]=NCCOCCOC(=O)NC(Cc1ccc(NC(=N)N)cc1)P(=O)(Oc1ccccc1)Oc1ccccc1 (centres undefined) |  |  |  |  | 68 |  | 
12 | O=C(NC(c1ccc2cc(O)ccc2c1)P(=O)(Oc1ccccc1)Oc1ccccc1)OCc1ccccc1 (centres undefined) |  |  |  |  | < 1 |  | 
13 | N#C[C@@H](NC(=O)OCc1ccccc1)c1cccc(N)c1 |  |  |  |  | 8 |  | 
14 | COc1cccc(C(NC(=O)OCc2ccccc2)P(=O)(Oc2ccccc2)Oc2ccccc2)n1 (centres undefined) | ≥ 100 | 38 | ≥ 100 | ≥ 100 | 100 | ≥ 100 | 
15 | O=C(NC(Cc1cccc(O)c1)P(=O)(Oc1ccccc1)Oc1ccccc1)OCc1ccccc1 (centres undefined) |  |  |  |  | 3 |  | 
16 | C#CCOCCOCCOC(=O)NC(c1ccc(N2CCNCC2)cc1)P(=O)(Oc1ccccc1)Oc1ccccc1 (centres undefined) |  |  |  |  | 25 |  | 
